We go through 9 molecules from ChEMBL document CHEMBL1154939, “Novel multiple opioid ligands based on 4-aminobenzazepinone (Aba), azepinoindole (Aia) and tetrahydroisoquinoline (Tic) scaffolds” (Bioorg Med Chem Lett, 2010).

Active and inactive are the calls of the source. No cut-off for these calls is given here. Numbered stars: 1 amine (or outer) side, 2 acyl side, 3 side chain; on linkers, the order of the positions; unused ones are H or OH. Bridge positions count the residues as written; N and C are the ends. Square brackets hold non-standard residues; d marks the D form. Peptide text beside a SMILES is read from it. I, II: the chains in the order shown. Dmt = Cc1cc(O)cc(C)c1C[C@H](N)C(=O)O; Ethylenediamine = C(CN[*:2])N[*:1]; Tic = O=C(O)[C@@H]1Cc2ccccc2CN1 Bounds are passed on as bounds.

In experiment [1] the target is Mu-type opioid receptor (Rattus norvegicus, UniProt P33535). As to the kind of experiment: Displacement of [3H]DAMGO from mu opioid receptor in rat brain membranes. It counts as cell membranes. Put shortly:
(§1)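 Equilibrium competition binding on P2 membrane preparation of rat brain; mu sites labelled with [3H]DAMGO, delta sites with [3H]deltorphin II. Five to eight graded peptide doses, duplicate wells; Ki via Cheng-Prusoff. Mean ± SEM from three to six independent assays using different synaptosomal preparations.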
(Displacement assays read how much labelled ligand stays bound in the presence of the test substance.)

The target of experiment [2] is Delta-type opioid receptor (Rattus norvegicus, UniProt P33533). As to the kind of experiment: Displacement of [3H]deltorphin 2 from delta opioid receptor in rat brain membranes. It is filed as cell membranes. A digest of the protocol:
as §1

Experiment [3] is filed under the species Rattus norvegicus. Nature of the experiment: Selectivity ratio of Ki for rat delta opioid receptor to Ki for rat mu opioid receptor.
The target in experiment [4] is Mu-type opioid receptor (Homo sapiens) (UniProt P35372). Nature of the experiment: Antagonist activity at mu opioid receptor in human SK-N-SH cells assessed as inhibition of loperamide-stimulated [35S]-GTPgammaS binding after 60 mins by liquid scintillation counting. It counts as functional, cell-based. Put shortly:
(§2)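 [35S]GTPγS binding in cell membranes: delta antagonism measured against deltorphin C-stimulated binding in NG108-15 membranes, mu antagonism against loperamide-stimulated binding in SK-N-SH membranes; antagonism expressed as pA2 from rightward shift of agonist dose-response curves.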
(Binding of GTPγS marks nucleotide exchange on a G protein.)

The target of experiment [5] is Delta-type opioid receptor (Rattus norvegicus) (UniProt P33533). As to the kind of experiment: Antagonist activity at delta opioid receptor in rat NG108-15 cells assessed as inhibition of deltorphin C-stimulated [35S]-GTPgammaS binding after 60 mins by scintillation counting. It counts as functional, cell-based. A digest of the protocol: as §2
Experiment [6] deals with Mu-type opioid receptor (Cavia porcellus, UniProt P97266). As to the kind of experiment: Antagonist activity at mu opioid receptor in guinea pig ileum. It is filed as functional, tissue-based.
In experiment [7] the target is Delta-type opioid receptor (Mus musculus, UniProt P32300). As to the kind of experiment: Antagonist activity at delta opioid receptor in mouse vas deferens. It is filed as functional, tissue-based.
The species named for experiment [8] is Rattus norvegicus. As to the kind of experiment: Selectivity ratio of Ki for rat mu opioid receptor to Ki for rat delta opioid receptor.

Mu-type opioid receptor (Homo sapiens), sequence (P35372 whole entry): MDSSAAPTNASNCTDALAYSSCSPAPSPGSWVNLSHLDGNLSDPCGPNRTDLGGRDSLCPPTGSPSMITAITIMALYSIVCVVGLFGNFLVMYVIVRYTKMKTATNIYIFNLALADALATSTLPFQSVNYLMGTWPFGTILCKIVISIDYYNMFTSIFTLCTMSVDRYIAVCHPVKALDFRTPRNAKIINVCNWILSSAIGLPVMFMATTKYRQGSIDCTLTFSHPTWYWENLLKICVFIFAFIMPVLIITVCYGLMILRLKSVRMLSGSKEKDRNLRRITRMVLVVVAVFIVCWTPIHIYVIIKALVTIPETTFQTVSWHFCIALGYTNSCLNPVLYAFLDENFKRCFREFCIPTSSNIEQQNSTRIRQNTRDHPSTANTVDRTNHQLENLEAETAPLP
Mu-type opioid receptor (Rattus norvegicus, UniProt P33535), sequence (P33535 whole entry): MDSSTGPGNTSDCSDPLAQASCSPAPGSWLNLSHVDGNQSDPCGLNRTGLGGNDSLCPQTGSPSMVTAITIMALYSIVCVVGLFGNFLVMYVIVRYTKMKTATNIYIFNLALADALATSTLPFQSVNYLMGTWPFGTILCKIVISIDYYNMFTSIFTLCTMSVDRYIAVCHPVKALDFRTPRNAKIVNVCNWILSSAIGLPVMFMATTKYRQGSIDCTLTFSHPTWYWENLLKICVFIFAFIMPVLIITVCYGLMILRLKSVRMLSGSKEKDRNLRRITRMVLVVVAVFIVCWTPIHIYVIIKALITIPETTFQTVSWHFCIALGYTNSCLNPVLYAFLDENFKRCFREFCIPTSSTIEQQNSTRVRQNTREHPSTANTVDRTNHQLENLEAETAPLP
Delta-type opioid receptor (Mus musculus, UniProt P32300), sequence (P32300 whole entry): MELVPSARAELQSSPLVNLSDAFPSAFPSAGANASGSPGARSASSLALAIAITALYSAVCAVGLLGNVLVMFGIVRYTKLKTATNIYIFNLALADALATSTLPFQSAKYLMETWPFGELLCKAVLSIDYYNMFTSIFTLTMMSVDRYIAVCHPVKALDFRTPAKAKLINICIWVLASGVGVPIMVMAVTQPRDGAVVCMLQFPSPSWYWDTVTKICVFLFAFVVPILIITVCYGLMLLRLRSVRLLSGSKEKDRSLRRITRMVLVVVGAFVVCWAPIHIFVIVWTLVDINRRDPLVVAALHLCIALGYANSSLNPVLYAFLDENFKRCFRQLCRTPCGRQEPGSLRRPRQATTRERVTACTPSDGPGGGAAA
Mu-type opioid receptor (Cavia porcellus, UniProt P97266), sequence (P97266 whole entry): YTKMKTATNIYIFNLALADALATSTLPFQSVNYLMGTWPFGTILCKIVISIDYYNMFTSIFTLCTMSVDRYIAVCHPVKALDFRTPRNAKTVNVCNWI
Delta-type opioid receptor (Rattus norvegicus), sequence (P33533 whole entry): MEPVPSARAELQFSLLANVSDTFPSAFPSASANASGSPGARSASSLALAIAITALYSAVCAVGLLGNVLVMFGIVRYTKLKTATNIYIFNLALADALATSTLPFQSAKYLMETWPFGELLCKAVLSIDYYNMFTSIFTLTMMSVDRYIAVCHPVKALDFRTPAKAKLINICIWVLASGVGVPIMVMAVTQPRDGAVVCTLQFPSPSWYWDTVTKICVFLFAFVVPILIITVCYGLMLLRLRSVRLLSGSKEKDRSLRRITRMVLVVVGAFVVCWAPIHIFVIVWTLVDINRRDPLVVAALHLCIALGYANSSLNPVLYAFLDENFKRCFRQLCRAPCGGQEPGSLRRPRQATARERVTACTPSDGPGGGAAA
Delta-type opioid receptor (Rattus norvegicus, UniProt P33533), sequence (P33533 whole entry): as above

Take `Cc1cc(O)cc(C)c1C[C@H](N)C(=O)N1Cc2ccccc2C[C@H]1C(=O)NCC/C=C/CCNC(=O)[C@@H]1Cc2ccccc2CN1C(=O)[C@@H](N)Cc1c(C)cc(O)cc1C`: in experiment [1], the Ki (commonly a dissociation constant, usually derived from enzyme kinetics or from competition with a known ligand) is 1.5 nM.
On to `Cc1cc(O)cc(C)c1C[C@H](N)C(=O)N[C@@H]1Cc2c([nH]c3ccccc23)CN(CC(=O)NCCNC(=O)CN2Cc3[nH]c4ccccc4c3C[C@@H](NC(=O)[C@@H](N)Cc3c(C)cc(O)cc3C)C2=O)C1=O`, for which the values for the Ki in experiment [1] and in experiment [2] were 139 nM and 211 nM, respectively. For the same molecule, the Ratio Ki in experiment [3] turned out to be 1.5. The pA2 result in experiment [4] and in experiment [5] was “inactive” in each case.
With `Cc1cc(O)cc(C)c1C[C@H](N)C(=O)N[C@H]1Cc2ccccc2CN(CC(=O)NCCNC(=O)CN2Cc3ccccc3C[C@H](NC(=O)[C@@H](N)Cc3c(C)cc(O)cc3C)C2=O)C1=O`, the Ki in experiment [1] is 16.1 nM; in experiment [2] it was 154 nM. Besides, the IC50 (in general, the concentration needed to halve the response being measured) in experiment [6] is above 10000 nM.
For `Cc1cc(O)cc(C)c1C[C@H](N)C(=O)N1Cc2ccccc2C[C@H]1C(=O)NCCN(CCNC(=O)[C@@H]1Cc2ccccc2CN1C(=O)[C@@H](N)Cc1c(C)cc(O)cc1C)CCNC(=O)[C@@H]1Cc2ccccc2CN1C(=O)[C@@H](N)Cc1c(C)cc(O)cc1C`, the values for the Ki in experiment [1] and in experiment [2] were 7.78 nM and 3.75 nM, respectively. For the same molecule, the IC50 in experiment [7] and in experiment [6] was above 10000 nM each time.
Consider `Cc1cc(O)cc(C)c1C[C@H](N)C(=O)N1Cc2ccccc2C[C@H]1C(=O)NCCNC(=O)[C@@H]1Cc2ccccc2CN1C(=O)[C@@H](N)Cc1c(C)cc(O)cc1C` (I: H-[Dmt]-[Tic] / II: H-[Dmt]-[Tic]; linker I:C-II:C via Ethylenediamine), for which the Ki is 10.2 nM in experiment [1] and 0.96 nM in experiment [2]. For the same molecule, the 50% inhibitory concentration (IC50) in experiment [7] and in experiment [6] was above 10000 nM each time.
Turning to `Cc1cc(O)cc(C)c1C[C@@H](C(=O)N[C@H]1Cc2c([nH]c3ccccc23)CN(CC(=O)NCCNC(=O)CN2Cc3[nH]c4ccccc4c3C[C@H](NC(=O)[C@H](Cc3c(C)cc(O)cc3C)N(C)C)C2=O)C1=O)N(C)C`, the results for the Ki in experiment [1] and in experiment [2] were 344 nM and 101 nM, respectively. The Ratio Ki in experiment [8] worked out at 3.4. The pA2 result in experiment [4] and in experiment [5] was “inactive” in each case.
Consider `Cc1cc(O)cc(C)c1C[C@H](N)C(=O)N1Cc2ccccc2C[C@H]1C(=O)O` (H-[Dmt]-[Tic]-OH), for which the affinity in experiment [1] corresponds to a Ki of 3.32 nM.
With `Cc1cc(O)cc(C)c1C[C@H](N)C(=O)N[C@@H]1Cc2c([nH]c3ccccc23)CN(CC(=O)NCc2ccc(CNC(=O)CN3Cc4[nH]c5ccccc5c4C[C@@H](NC(=O)[C@@H](N)Cc4c(C)cc(O)cc4C)C3=O)cc2)C1=O`, the results for the inhibition constant Ki in experiment [1] and in experiment [2] were 177 nM and 361 nM, respectively. For the same molecule, in experiment [3], the Ratio Ki was found to be 2. The pA2 entry in experiment [4] and in experiment [5] was “inactive” in each case.
Take `Cc1cc(O)cc(C)c1C[C@H](N)C(=O)N[C@H]1Cc2ccccc2CN(CC(=O)NCCN(CCNC(=O)CN2Cc3ccccc3C[C@H](NC(=O)[C@@H](N)Cc3c(C)cc(O)cc3C)C2=O)CCNC(=O)CN2Cc3ccccc3C[C@H](NC(=O)[C@@H](N)Cc3c(C)cc(O)cc3C)C2=O)C1=O`: the Ki in experiment [1] was found to be 8.06 nM; in experiment [2], 196 nM. The IC50 in experiment [7] and in experiment [6] was above 10000 nM throughout.
